In ChEMBL document CHEMBL1148795 (J Med Chem, 2007):
Active and inactive are the calls of the source. The rule behind the calls is not given here.

What was measured:
[1] = tested on: Human immunodeficiency virus 1; test: Antiviral activity against HIV1 3B in human MT4 cells by MTT assay; details: for EC50: Human immunodeficiency virus 1, 3B
[2] = Cytotoxicity against human CEM-SS cells by MTT assay; type: cell-based
[3] = tested on: Human immunodeficiency virus 1; test: Antiviral activity against HIV1 RF in human CEM-SS cells by XTT assay; type: functional, organism-based; details: for EC50: Human immunodeficiency virus 1, RF
[4] = target: Human immunodeficiency virus type 1 reverse transcriptase (Human immunodeficiency virus 1, UniProt Q72547); test: Inhibition of HIV1 reverse transcriptase
[5] = tested on: Human immunodeficiency virus 2; test: Antiviral activity against HIV2 ROD in human MT4 cells by MTT assay; details: for EC50: Human immunodeficiency virus 2, ROD
[6] = Metabolic stability in rat plasma; type: ADME, cell-free
Summary of the method: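 Compounds were incubated in reconstituted rat plasma (two lots, checked with a control compound), with 1,1-diphenylethylene as internal standard. Aliquot supernatants were analysed by HPLC with UV detection. Half-lives came from regression fits of concentration versus time and were averaged over at least two replicates.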

[7] = Cytotoxicity against human MT4 cells by MTT assay; type: cell-based
[8] = tested on: Human immunodeficiency virus 1; test: Antiviral activity against HIV1 with RT K103N mutation; type: functional, organism-based
Summary of the method: (§1)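 Cytoprotection assay in CEM-SS cells infected with HIV-1 strains engineered to carry the NNRTI-resistance RT mutation (K103N or Y181C). Activity is expressed as the EC50 for protection of the cells from virus-induced cytopathic effect.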

[9] = tested on: Human immunodeficiency virus 1; test: Antiviral activity against HIV1 with RT Y181C mutation; type: functional, organism-based
Summary of the method: as §1

## COc1c(C)cc(/C(=C\CCc2nnc(C)o2)c2cccc(C#N)c2)cc1C(=O)SC
[1]
  EC50: 1.4 µM
[2]
  CC50: 2.7 µM
[3]
  Activity: inactive
[4]
  IC50: 9.3 µM
[5]
  Activity: inactive
[6]
  half-life: 221 min
[7]
  CC50: 8.4 µM

## COc1c(C)cc(/C(=C\CCc2nnc(C)o2)c2ccc3oncc3c2)cc1C(=O)SC
[2]
  CC50: 38 µM
[3]
  EC50: 2.6 µM
[4]
  IC50: 7.7 µM
[8]
  EC50: > 50 µM
[9]
  EC50: > 100 µM

## COC(=O)c1cc(C(=CCCc2nnn(C)n2)c2cc(C)c(OC)c(C(=O)SC)c2)cc(C)c1OC
[1]
  Activity: inactive
[2]
  CC50: 1.6 µM
[3]
  Activity: inactive
[4]
  IC50: 95 µM
[5]
  Activity: inactive
[7]
  CC50: 1.4 µM

## COC(=O)CCC/C=C(\c1cc(C)c(OC)c(C(=O)OC)c1)c1cc(C)c2onc(OC)c2c1
[4]
  IC50: 0.91 µM

## COC(=O)c1cc(C(=CCCc2nnn(C)n2)c2cc(C)c(OC)c(C(=O)OC)c2)cc(C)c1OC
[1]
  Activity: inactive
[2]
  CC50: 9.6 µM
[3]
  Activity: inactive
[4]
  IC50: 53 µM
[5]
  Activity: inactive
[6]
  half-life: 24 min
[7]
  CC50: 5 µM

## COC(=O)c1cc(C(=CCCc2nnc(C)o2)c2cc(C)c(OC)c(C(=O)OC)c2)cc(C)c1OC
[2]
  CC50: 40 µM
[4]
  IC50: 71 µM
[5]
  Activity: inactive
[6]
  half-life: 3.3 min
[7]
  CC50: 37 µM

## COC(=O)CCC/C=C(\c1cc(C)c(OC)c(C(=O)OC)c1)c1cc(C)c2oc(=O)n(C)c2c1
[5]
  Activity: inactive

## COC(=O)CCCC=C(c1cc(Br)c(OC)c(C(=O)OC)c1)c1cc(Br)c(OC)c(C(=O)OC)c1
[2]
  CC50: 13 µM
[5]
  Activity: inactive
[6]
  half-life: 6.2 min
[7]
  CC50: 91 µM

## COc1c(C)cc(/C(=C/CCc2nnc(C)o2)c2cc(C)c3oc(=O)n(C)c3c2)cc1C(=O)SC
[1]
  Activity: inactive
[2]
  CC50: 6.6 µM
[3]
  Activity: inactive
[4]
  IC50: 90 µM
[5]
  EC50: 5.9 µM
[7]
  CC50: 14 µM

## COc1c(C)cc(/C(=C/CCCc2nnc(C)o2)c2cc(C)c3on(C)c(=O)c3c2)cc1C(=O)SC
[1]
  Activity: inactive
[2]
  CC50: 12 µM
[3]
  Activity: inactive
[4]
  IC50: > 100 µM
[5]
  Activity: inactive
[7]
  CC50: 25 µM

## Cc1ccnc2c1NC(=O)c1cccnc1N2C1CC1 [NEVIRAPINE]
[3]
  EC50: 0.015 µM
[5]
  Activity: inactive
[7]
  CC50: 15 µM

## COc1c(C)cc(/C(=C/CCc2nnc(C)o2)c2cccc(C#N)c2)cc1C(=O)SC
[1]
  Activity: inactive
[2]
  CC50: 1.3 µM
[3]
  Activity: inactive
[4]
  IC50: 55 µM
[5]
  Activity: inactive
[7]
  CC50: 3.8 µM

## COC(=O)CCCC=C(c1cc(Cl)c(OC)c(C(=O)OC)c1)c1cc(Cl)c(OC)c(C(=O)OC)c1
[2]
  CC50: 32 µM
[3]
  EC50: 0.01 µM
[5]
  EC50: 25 µM
[6]
  half-life: 5.8 min
[7]
  CC50: 160 µM

## COc1c(C)cc(/C(=C/CCCc2nnc(C)o2)c2cc(C)c3oc(=O)n(C)c3c2)cc1C(=O)SC
[1]
  Activity: inactive
[2]
  CC50: 5.5 µM
[3]
  Activity: inactive
[4]
  IC50: 36 µM
[5]
  Activity: inactive
[7]
  CC50: 7.7 µM

## COC(=O)c1cc(/C(=C\CCc2nnc(C)o2)c2ccc(C#N)cc2)cc(C)c1OC
[1]
  EC50: 2 µM
[2]
  CC50: 28 µM
[3]
  EC50: 3 µM
[4]
  IC50: 24 µM
[5]
  Activity: inactive
[6]
  half-life: 45 min
[7]
  CC50: 16 µM

## COc1c(C)cc(/C(=C/CCc2nnc(C)o2)c2ccc(C#N)cc2)cc1C(=O)SC
[1]
  Activity: inactive
[2]
  CC50: 1.2 µM
[3]
  Activity: inactive
[4]
  IC50: 48 µM
[5]
  Activity: inactive
[7]
  CC50: 3.2 µM

## COc1c(C)cc(/C(=C/CCCc2nnc(C)o2)c2cc(C)c3onc(OC)c3c2)cc1C(=O)SC
[1]
  Activity: inactive
[2]
  CC50: 0.78 µM
[3]
  Activity: inactive
[4]
  IC50: 5.2 µM
[5]
  Activity: inactive
[8]
  EC50: > 50 µM
[7]
  CC50: 1.1 µM
[9]
  EC50: > 100 µM

## COc1c(C)cc(C(=CCCc2nnc(C)o2)c2cc(C)c(OC)c(C(=O)SC)c2)cc1C(=O)SC
[1]
  Activity: inactive
[2]
  CC50: 8.1 µM
[3]
  Activity: inactive
[4]
  IC50: > 100 µM
[5]
  Activity: inactive
[7]
  CC50: 5.9 µM

## COc1c(C)cc(/C(=C\CCCc2nnc(C)o2)c2cc(C)c3on(C)c(=O)c3c2)cc1C(=O)SC
[1]
  EC50: 0.76 µM
[2]
  CC50: 6 µM
[3]
  EC50: 0.97 µM
[4]
  IC50: > 100 µM
[5]
  Activity: inactive
[7]
  CC50: 9.9 µM

## COC(=O)c1cc(/C(=C/CCc2nnc(C)o2)c2cc(C)c3oc(=O)n(C)c3c2)cc(C)c1OC
[1]
  EC50: 0.44 µM
[2]
  CC50: 3.2 µM
[3]
  EC50: 0.43 µM
[4]
  IC50: 1 µM
[5]
  Activity: inactive
[8]
  EC50: > 50 µM
[7]
  CC50: 13 µM
[9]
  EC50: > 100 µM

## COc1c(C)cc(/C(=C\CCc2nnc(C)o2)c2cc(C)c3on(C)c(=O)c3c2)cc1C(=O)SC
[1]
  EC50: 3.7 µM
[2]
  CC50: 18 µM
[3]
  EC50: 6.4 µM
[4]
  IC50: 9.2 µM
[5]
  Activity: inactive
[8]
  EC50: > 50 µM
[7]
  CC50: 19 µM
[9]
  EC50: > 100 µM

## COc1c(C)cc(/C(=C/CCCc2nnc(C)o2)c2cccc(C#N)c2)cc1C(=O)SC
[1]
  Activity: inactive
[2]
  CC50: 7.2 µM
[3]
  Activity: inactive
[4]
  IC50: 7.7 µM
[5]
  Activity: inactive
[7]
  CC50: 8.2 µM

## COc1c(C)cc(C(=CCCc2nnn(C)n2)c2cc(C)c(OC)c(C(=O)SC)c2)cc1C(=O)SC
[1]
  Activity: inactive
[2]
  CC50: 33 µM
[4]
  IC50: 67 µM
[5]
  Activity: inactive
[7]
  CC50: 7 µM

## COc1c(C)cc(/C(=C\CCc2nnc(C)o2)c2ccc(C#N)cc2)cc1C(=O)SC
[1]
  EC50: 3.2 µM
[2]
  CC50: 5.5 µM
[3]
  EC50: 2.1 µM
[4]
  IC50: 6.3 µM
[5]
  Activity: inactive
[8]
  EC50: > 50 µM
[7]
  CC50: 45 µM
[9]
  EC50: > 100 µM

## COc1c(C)cc(/C(=C/CCc2nnc(C)o2)c2cc(C)c3onc(OC)c3c2)cc1C(=O)SC
[1]
  Activity: inactive
[2]
  CC50: 1.2 µM
[3]
  Activity: inactive
[4]
  IC50: 33 µM
[5]
  Activity: inactive
[7]
  CC50: 1.6 µM

## COc1c(C)cc(/C(=C/CCc2nnc(C)o2)c2cc(C)c3on(C)c(=O)c3c2)cc1C(=O)SC
[1]
  Activity: inactive
[2]
  CC50: 17 µM
[3]
  Activity: inactive
[4]
  IC50: > 100 µM
[5]
  Activity: inactive
[7]
  CC50: 37 µM

## COC(=O)c1cc(/C(=C\CCc2nnn(C)n2)c2cccc(C#N)c2)cc(C)c1OC
[1]
  EC50: 1.5 µM
[2]
  CC50: 7.4 µM
[3]
  EC50: 2.4 µM
[4]
  IC50: 7.7 µM
[5]
  Activity: inactive
[6]
  half-life: 42 min
[7]
  CC50: 34 µM

## COC(=O)c1cc(C(=CCCc2nnc(C)o2)c2cc(C)c(OC)c(C(=O)SC)c2)cc(C)c1OC
[1]
  Activity: inactive
[2]
  CC50: 13 µM
[3]
  Activity: inactive
[4]
  IC50: 32 µM
[5]
  Activity: inactive
[6]
  half-life: 78 min
[7]
  CC50: 3.9 µM

## O=C1Nc2ccc(Cl)cc2C(C#CC2CC2)(C(F)(F)F)O1 (single isomer, unassigned) [EFAVIRENZ]
[5]
  Activity: inactive
[7]
  CC50: 6 µM
